The values below come from ChEMBL document CHEMBL3414496, “Synthesis and biological evaluation of novel 2-heteroarylimino-1,3-thiazolidin-4-ones as potential anti-tumor agents” (Eur J Med Chem, 2015).

The test system of assay [1] is HT-29. Description: Induction of chromatin condensation in human HT-29 cells incubated for 2 days by DAPI staining based UV fluorescent microscopy. Format: functional, cell-based. The procedure, abridged: (§1)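 HT29 cells in 35 mm dishes treated over two days, fixed in 70% ethanol for 5 min and rinsed with PBS. Stained with 1 µM DAPI in PBS for 15 min and imaged by UV fluorescence microscopy for nuclear morphology.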

Assay [2] deals with HT-29. Description: Induction of nuclear fragmentation in human HT-29 cells incubated for 2 days by DAPI staining based UV fluorescent microscopy. Format: functional, cell-based. The procedure, abridged:
as §1

Assay [3] has as its system HT-29. Description: Induction of mitochondrial membrane potential loss in human HT-29 cells incubated for 2 days by JC1 staining based UV fluorescent microscopy. Format: functional, cell-based. A digest of the protocol:
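HT29 cells in dishes exposed to test agents, then 1 µM JC-1 added to the medium for 15 min at 37°C. Cells washed with warm PBS and imaged by fluorescence microscopy for J-aggregates (red channel). 50 µM CCCP for 15 min served as depolarization control.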

Assay [4] concerns HT-29. Description: Induction of autophagy in human HT-29 cells assessed as increase in acidic vesicles by acridine orange staining based flow cytometry. Format: functional, cell-based. A digest of the protocol:
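HT29 cells treated for two days with daily medium changes, stained with 1 µg/ml acridine orange for 15 min, then trypsinized and suspended in PBS. FL-3 fluorescence read by flow cytometry on 30 000 cells/sample and expressed in arbitrary units relative to DMSO-treated cells. Triplicates from three independent experiments.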

For assay [5], the system named is HT-29. Briefly: Induction of autophagy in human HT-29 cells assessed as increase in beclin-1 protein expression by Western blotting method. The format is functional, cell-based. The procedure, abridged: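 HT29 cells in flasks treated over two days. Total protein homogenates immunoblotted with anti-beclin-1 (1:500), with GAPDH as loading control.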
In general terms: In western blotting, separated proteins are transferred to a membrane and probed.

Assay [6] concerns HT-29. Briefly: Induction of redox status changes in human HT-29 cells assessed as RNS content by DAF-2DA staining based fluorescence assay (reference value: 100%). Format: functional. A digest of the protocol: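 HT29 cells treated two days after seeding, then loaded with 1 µM DAF-2DA for 30 min at 37°C. Cells trypsinized and resuspended in PBS, and 30 000 cells/sample measured by flow cytometry (FL-1). Expressed as % of DMSO-treated cells. Triplicates from three independent experiments.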

The test system of assay [7] is HT-29. Description: Induction of redox status changes in human HT-29 cells assessed as RNS content by DHR123 staining based fluorescence assay (reference value: 100%). Format: functional. A digest of the protocol: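 HT29 cells treated two days after seeding, then loaded with 25 µM DHR for 20 min at 37°C. Cells trypsinized and resuspended in PBS, and 30 000 cells/sample read by flow cytometry (FL-1). Expressed as % of DMSO controls. Triplicates from three independent experiments.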

For assay [8], the system named is HT-29. Briefly: Induction of redox status changes in human HT-29 cells assessed as GSH content by fluorescence based microtiter plate method (reference value: 100%). The format is functional. A digest of the protocol: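 HT29 cells exposed 48 h after seeding for 24 h, then extracted into ice-cold 10% perchloric acid with 2 mM EDTA and spun at 15 000 g. GSH in the supernatant measured by a fluorescence microtiter plate method; pellet protein measured by modified Lowry. Values in nmol GSH/mg protein, shown as % of DMSO controls. Triplicates from three experiments.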

Assay [9] concerns HT-29. Briefly: Cytotoxicity against human HT-29 cells after 72 hrs by MTT assay. The format is functional, cell-based. Particulars: HT-29, 72 h. The procedure, abridged:
(§2)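 Cells seeded at 10^4/well, exposed 24 h later to graded concentrations (0.01–100 µM) for 72 h at 37°C; MTT 0.5 mg/ml for 2 h, formazan dissolved in DMSO, absorbance at 570 nm. […] Colon lines in DMEM, breast lines in RPMI, both with 10% FCS.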
A general note: Formazan colour is commonly taken as a measure of viable cells.

Assay [10] can be described thus: Cytotoxicity against human HCT116 cells after 72 hrs by MTT assay. The format is functional, cell-based. Particulars: HCT-116, 72 h. A digest of the protocol: as §2
The test system of assay [11] is SW-620. Description: Cytotoxicity against human SW620 cells after 72 hrs by MTT assay. Format: functional, cell-based. Particulars: SW-620, 72 h. A digest of the protocol: as §2
The subject of assay [12] is MCF7. Description: Cytotoxicity against human MCF7 cells after 72 hrs by MTT assay. The settings on record: MCF7, 72 h. The format is functional, cell-based. A digest of the protocol: as §2
The subject of assay [13] is MDA-MB-231. Description: Cytotoxicity against human MDA-MB-231 cells after 72 hrs by MTT assay. The format is functional, cell-based. The settings on record: MDA-MB-231, 72 h. The procedure, abridged:
as §2

The subject of assay [14] is HT-29. Description: Growth inhibition of human HT-29 cells at cytotoxic IC50 level after 3 days by trypan blue dye exclusion assay. The format is functional. The procedure, abridged: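 HT29 cells treated 48 h after seeding, dosed daily with daily medium change over three days; drug diluted in DMSO, controls 0.1% (v/v) DMSO. Cells trypsinized, mixed 1:1 with 0.04% trypan blue, live cells counted by hematimeter. Reported as mitotic index (treated/DMSO count); triplicates from two independent experiments.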

The test system of assay [15] is HT-29. Description: Induction of redox status changes in human HT-29 cells assessed as ROS content in absence of 1 mM ascorbic acid by DCF-DA staining based fluorescence assay (reference value: 100%).
Assay [16] relates to HT-29. Briefly: Induction of cell cycle arrest in human HT-29 cells assessed as accumulation at S phase by propidium iodide staining based flow cytometry (reference value: 23.9 +/- 0.3%). Format: functional. (In general: A flow cytometer gives signals particle by particle.)
Assay [17] relates to HT-29. Description: Induction of cell cycle arrest in human HT-29 cells assessed as accumulation at G2/M phase by propidium iodide staining based flow cytometry (reference value: 30 +/- 2%). The format is functional.
For assay [18], the system named is HT-29. Briefly: Induction of ROS generation in human HT-29 cells at cytotoxic IC50 level after 4 hrs by DCF-DA staining based fluorescence assay. The format is functional, cell-based. A digest of the protocol: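 HT29 cells treated two days after seeding, then loaded with 50 µM DCF-DA for 15 min at 37°C. Cells trypsinized, washed and resuspended in PBS, and 30 000 cells/sample read by flow cytometry (FL-1). Expressed as % of DMSO-treated cells; […] for 1 h served as positive control. Triplicates from three independent experiments.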

Assay [19] concerns HT-29. Description: Reduction in cell growth of human HT-29 cells at cytotoxic IC50 level after 3 days by trypan blue dye exclusion assay. Format: functional, cell-based. The procedure, abridged: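 HT29 cells treated daily from 48 h after seeding, over three days with daily medium changes, in 0.1% (v/v) DMSO vehicle. Cells trypsinised, mixed 1:1 with 0.04% trypan blue, and living cells counted by haemocytometer under microscope. Mitotic index is treated count relative to DMSO control. Triplicate determinations, two independent experiments, mean ± S.E.M.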

Assay [20] relates to HT-29. Briefly: Reduction in cell viability of human HT-29 cells assessed as reduction in living cell level at cytotoxic IC50 level after 24 to 48 hrs by DCF-DA and propidium iodide staining based flow cytometry. The format is functional. The procedure, abridged:
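HT29 cells treated two days after seeding, then loaded together with 50 µM DCF-DA and 25 µg/mL propidium iodide for 15 min at 37°C. Cells trypsinised, washed and resuspended in PBS; 30 000 cells per sample read by flow cytometry (FL-1, FL-3). Viable cells (PI-negative, DCF-positive) given as % of total events. Triplicates, two independent experiments.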

Assay [21] has as its system HT-29. Briefly: Induction of redox status changes in human HT-29 cells assessed as ROS content in presence of 1 mM ascorbic acid by DCF-DA staining based fluorescence assay (reference value: 65.7 +/- 4.7%).

pIC50: −log10 of the molar value. The source made the active and inactive calls. The rule behind the calls is not given here.

Regarding `COc1ccc(/C=C2\S/C(=N\c3nc(-c4ccc(Cl)cc4)cs3)NC2=O)cc1`, the outcome in [1], in assay [2], in assay [3], in assay [4] and in assay [5] was Active. Besides, the Activity was 103.3% in [6], 80.9% in assay [7] and 117% in assay [8]. For the same molecule, the pIC50 (usually the negative decadic logarithm of the IC50, by convention in mol/L) in [9] is 6.40; in [10] it was 6.40; in assay [11], 7.30; in assay [12], 7.00; in [13], 6.52. Moreover, in assay [14], the “growth inhibition (GI)” value was below 25%.

Take `CN(C)c1ccc(/C=C2\S/C(=N\c3nc(-c4ccc(Cl)cc4)cs3)NC2=O)cc1`: the outcome in assay [1], in assay [2], in assay [3], in [4] and in [5] was Active. Further, the Activity in assay [6] came out at 144.4%; in assay [7], 157.6%; in assay [8], 109.1%; in assay [15], 252.5%. For the same molecule, the pIC50 is 6.30 in assay [9]; 6.70 in [10]; 6.70 in assay [11]; 7.00 in assay [12]; 6.52 in [13]. Besides, the “growth inhibition (GI)” value in assay [14] is below 25%.

Turning to `COc1ccc(/C=C2\S/C(=N\c3csc(-c4ccc(Cl)cc4)c3)NC2=O)cc1`, the Activity was found to be 18.2% in [16]; 80.6% in assay [17]; 169.7% in assay [6]; 85.9% in [7]; 88.8% in assay [8]; 123.1% in [15]. Moreover, in assay [21], the Activity came to 97%. Further, the result in assay [1], in assay [2], in assay [3], in assay [18], in assay [4] and in [5] was Active. The pIC50 in assay [9] was 5.42; in assay [10], 5.89; in assay [11] it was 4.55; in assay [12], 6.00; in [13], 5.92. In assay [14], the “growth inhibition (GI)” value is recorded as 90%. Also, the inhibition result in assay [19] and in assay [20] was “Active” in each case.

Regarding `Cc1ccc(/C=C2\S/C(=N\c3csc(-c4ccc(Cl)cc4)c3)NC2=O)cc1`, the Activity came to 14.8% in assay [16]; 84% in assay [17]; 155% in assay [6]; 95% in assay [7]; 73.9% in assay [8]; 172% in assay [15]. Moreover, the Activity in [21] was determined as 102.5%. The outcome in [1], in assay [2], in [3], in [18], in assay [4] and in assay [5] was Active. Besides, the pIC50 is 5.19 in assay [9]; 6.00 in assay [10]; 5.82 in [11]; 6.05 in assay [12]; 6.05 in assay [13]. Also, in assay [14], the “growth inhibition (GI)” value is 90%. In addition, the inhibition entry in assay [19] and in [20] was “Active” each time.

With `CN(C)c1ccc(/C=C2\S/C(=N\c3csc(-c4ccc(Cl)cc4)c3)NC2=O)cc1`, the Activity is listed as 14.8% in [16]; 83.7% in assay [17]; 294.4% in [6]; 80.1% in assay [7]; 84.6% in assay [8]; 177.8% in assay [15]. The Activity in assay [21] is listed as 133.6%. Also, the result in assay [1], in assay [2], in assay [3], in assay [18], in [4] and in assay [5] was Active. Besides, the pIC50 was 5.82 in assay [9]; 6.30 in [10]; 6.10 in assay [11]; 6.40 in [12]; 6.10 in assay [13]. For the same molecule, the “growth inhibition (GI)” value in assay [14] is given as 90%. The inhibition result in assay [19] and in assay [20] was “Active” each time.

Regarding `COc1ccc(/C=C2\S/C(=N\c3csc(-c4ccc(Cl)cc4)c3)NC2=O)cc1OC`, the Activity in [16] is on record as 11.3%; in [17], 86.4%; in assay [6], 116.3%; in assay [7], 83.6%; in [8], 108.1%; in [15] it was 141.6%. In assay [21], the Activity worked out at 112.1%. Further, the outcome in [1], in [2], in assay [3], in assay [18], in assay [4] and in [5] was Active. In addition, the pIC50 in assay [9] was 4.96; in [10] it was 5.77; in [11], below 4.30; in assay [12], 5.12; in assay [13] it was 5.72. In assay [14], the “growth inhibition (GI)” value is on record as 90%. Moreover, the inhibition entry in [19] and in [20] was “Active” in each case.
